SENP1 inh: blocks the human SENP1 SUMO protease catalytic domain; Q9P0U3; recombinant SENP1 catalytic domain, CyPet-SUMO1-YPet FRET cleavage; inhibition, % at 10 µM; actives 0.21% (n = 360,000);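 active = inhibition at least 30% at 10 µM, raw YFP signal under a set limit, fluorescence ratio 0.5 to 1.5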;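 also: 0% = enzyme with DMSO and 100% = no enzyme wells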
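Assay system: hSENP1 catalytic domain, recombinant. Amount: SENP1 enzyme, 20 pM final. Schedule: 50 min reaction, RT, dark. Technique: FRET, CFP and YFP emission. Control set: no-enzyme wells low, DMSO-plus-enzyme wells high control.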
SENP7 block: SENP7 protease inhibition. inhibition, % at 5 µM. AID 434973. actives 1.5% (n = 330,000). recombinant SENP7, Z-RLRGG-aminoluciferin luminescence, 40 min;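 active = inhibition above about 50% at the single test dose, limit read from the data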;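 also: plate controls were DMSO with enzyme for no effect and no enzyme buffer wells for full effect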
SENP8 block-1: SENP8 protease inhibition. inhibition, % at 10 µM. actives 1.2% (n = 330,000). AID 2540. purified SENP8, Z-RLRGG-aminoluciferin cleavage, luminescence. Q96LD8; in the data active = inhibition above about 50%
Target sequence (Q96LD8 whole entry, looked up): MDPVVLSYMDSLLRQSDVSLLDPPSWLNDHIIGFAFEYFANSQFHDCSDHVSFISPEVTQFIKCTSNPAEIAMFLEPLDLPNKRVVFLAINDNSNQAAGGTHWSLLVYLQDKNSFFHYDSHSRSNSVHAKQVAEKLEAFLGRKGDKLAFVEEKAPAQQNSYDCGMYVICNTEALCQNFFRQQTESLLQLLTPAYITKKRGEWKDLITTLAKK
Apaf-1 inh: blocks human Apaf-1 apoptosome activity; O14727; reconstituted apoptosome caspase-3 activity, DEVD-Rh110 fluorescence; inhibition, % at 20 µM; actives 0.71% (n = 330,000); AID 489030; active = inhibition of at least 40% at 20 µM;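 also: plate controls were DMSO wells for no effect and DEVD-CHO caspase inhibitor wells for full effect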
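Material: reconstituted apoptosome with Apaf-1, cytochrome c, caspase-9, procaspase-3, dATP. Technique: Rh110 fluorescence intensity. Buffer or medium: pH 7.5 Hepes buffer with CHAPS, BSA, DTT. Times: 30 min plus 50 min, RT.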
SENP8 block-2: inhibitors of human SENP8 protease; Q96LD8; recombinant SENP8, Nedd8 substrate fluorescence; inhibition, % at 20 µM; actives 0.64% (n = 360,000); in the data active = inhibition mostly above about 40%, no sharp cut-off; inactive = mostly below about 27%
SENP6 inh: inhibitors of human SENP6 protease | actives 1.8% (n = 330,000) | Recombinant SENP6 catalytic domain, aminoluciferin luminescence | AID 2599 | Q9GZR1 | inhibition, % at 10 µM;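 active = inhibition above about 50% at the single tested dose, limit read from the data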;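 also: plate controls were DMSO wells with enzyme for no effect and DMSO wells lacking enzyme for full effect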
Target sequence (Q9GZR1 628-1112 limits assumed): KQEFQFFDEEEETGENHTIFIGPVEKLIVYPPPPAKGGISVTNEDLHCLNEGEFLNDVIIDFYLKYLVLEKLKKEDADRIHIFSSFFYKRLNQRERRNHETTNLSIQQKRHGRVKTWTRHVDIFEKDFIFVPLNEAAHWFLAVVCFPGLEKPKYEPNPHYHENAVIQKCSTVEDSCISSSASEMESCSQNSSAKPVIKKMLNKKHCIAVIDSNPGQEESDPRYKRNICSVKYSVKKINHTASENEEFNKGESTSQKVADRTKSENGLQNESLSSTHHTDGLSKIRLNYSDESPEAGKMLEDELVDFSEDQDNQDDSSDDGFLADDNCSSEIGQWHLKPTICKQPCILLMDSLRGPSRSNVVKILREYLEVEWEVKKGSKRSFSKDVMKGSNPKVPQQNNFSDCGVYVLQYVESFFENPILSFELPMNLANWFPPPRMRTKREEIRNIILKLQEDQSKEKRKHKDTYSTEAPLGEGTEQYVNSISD
* = called active by the depositor; i = inactive; . = no result shown. This is a sample that favours compounds with a hit; in the whole collection about 2.9% have one here.

SMILES | SENP1 inh | SENP7 block | SENP8 block-1 | Apaf-1 inh | SENP8 block-2 | SENP6 inh
COc1cc(S(=O)(=O)N2CCOCC2)cc(C(=O)OCC(=O)NC2CCCCC2)c1OC | 1.9 | -5.7 | -18.5 | 5.9 | 5.7 | -12.4
COc1cc(/C=N/NS(=O)(=O)c2ccc(C)c([N+](=O)[O-])c2)cc([N+](=O)[O-])c1O | 1.6 | -3.7 | 2.9 | 0.4 | 41.4* | 0.5
COc1ccc(N2CSC3=C(C#N)C(c4cc(OC)ccc4OC)CC(=O)N3C2)c(OC)c1 (centres undefined) | -91.2 | 12.0 | 3.1 | 32.0 | 14.5 | -3.8
COc1ccccc1C(=O)Nc1nnc(-c2ccccc2)s1 | -0.1 | -7.4 | -11.4 | 4.0 | -121.1 | 3.8
Cc1noc(C)c1-c1ccc(C(=O)NCc2cccs2)c2occc12 | -1.7 | . | . | . | -30.5 | .
O=C(O)c1ccc(COc2ccc3ccccc3c2)o1 | -0.3 | 54.9* | 81.3* | -21.4 | 16.1 | 88.8*
O=C1c2ccccc2COc2ccc(O)cc21 | 0.6 | -15.6 | -13.6 | 12.8 | 18.6 | -17.5
O=C(Nc1ccc2c(c1)OCO2)Nc1ccc2c(c1)OCO2 | -1.5 | 39.3 | 5.7 | 5.3 | 5.8 | 3.3
Cc1cc(C)nc(SCc2csc(-c3ccccc3)n2)n1 | -0.4 | 38.2 | 29.6 | -7.8 | 10.8 | 59.7*
COc1ccc(C)cc1NC(=O)CNC(C)C(=O)Nc1ccc(C(C)=O)cc1 (centres undefined) | -1.5 | -0.8 | -10.7 | 10.5 | 12.9 | -24.6
CCOC(=O)C1=NN(C(=O)c2ccc(C)cc2)C(O)(c2ccc(Cl)cc2)C1 (centres undefined) | 31.0* | -0.6 | 5.0 | 5.2 | 20.0 | -1.1
O=C(c1cccc([N+](=O)[O-])c1)N1CCN(S(=O)(=O)/C=C/c2ccccc2)CC1 | -0.6 | -3.8 | -11.4 | 14.9 | 8.4 | -19.9
COc1ccc(CCNC(=O)CSc2ccc(-c3ccco3)nn2)cc1OC | 1.0 | -8.6 | -4.2 | -7.3 | 0.6 | -9.8
O=c1c(C=NCCN2CCNCC2)c(-c2ccccc2)[nH]n1-c1ccc([N+](=O)[O-])cc1 | . | 83.9* | 90.3* | 9.8 | . | 92.8*
COc1nc(-c2ccccc2)ccc1-c1noc(-c2ccccc2F)n1 | -4.2 | 26.0 | -3.1 | 3.4 | -216.6 | 1.2
Cc1[nH]c2ccccc2c1N=Nc1ccc(F)cc1 | 4.1 | -6.1 | -8.1 | -10.4 | 46.9* | 15.3
O=C(c1ccc(=O)[nH]c1)N1CCCc2ccccc21 | 1.5 | -5.2 | -5.4 | 4.2 | 6.2 | -10.6
COc1ccc(C)cc1NC(=O)Cn1c(=O)oc2ccccc21 | -0.5 | -3.0 | 3.9 | 3.9 | 10.2 | -12.4
O=[N+]([O-])c1ccc2[nH]c(O)c(N=NC(=S)Nc3cccnc3)c2c1 | 2.3 | -6.8 | -4.0 | 1.4 | 41.6* | -20.4
CCN(c1ccccc1)S(=O)(=O)c1cccc(C(=O)OCC(=O)Nc2ccc(NC(C)=O)cc2)c1 | 3.4 | 3.0 | -1.6 | -0.6 | 1.5 | -17.2
C#CCOCCOCCOCCNc1nc(N2CCN(C(=O)CCCCCCCCCCNC(=O)[C@H]([C@@H](C)CC)n3cc(CCCCCN)nn3)CC2)nc(N2CCN(C(=O)CCCCCCCCCCNC(=O)[C@@H]([C@H](C)CC)n3cc(CCCCCN)nn3)CC2)n1 | . | 6.9 | -27.5 | 78.1* | . | -26.1
COc1ccc(NC(=S)NNc2ccc([N+](=O)[O-])cc2S(=O)(=O)Nc2ccc(C)cc2C)cc1 | 42.1* | -11.8 | -2.1 | 15.6 | 27.1 | 0.3
O=C(NNc1ccc([N+](=O)[O-])cn1)Nc1ccc(N=Nc2ccccc2)cc1 | 0.1 | . | . | . | 48.1* | .
Cc1ccc(NC(=O)Nc2ccccc2C(N)=O)cc1 | -0.8 | 95.8* | 88.6* | -3.8 | -41.4 | 95.1*
Cc1sc2nc3c4ccccc4c(NCc4ccco4)nn3c(=O)c2c1C | -54.1 | 76.0* | 70.7* | 12.4 | -485.0 | 72.5*
SMILES | SENP1 inh | SENP7 block | SENP8 block-1 | Apaf-1 inh | SENP8 block-2 | SENP6 inh
CCSCCC(NC1=CC(=O)CC(C)(C)C1)C(=O)O (centres undefined) | -3.0 | -4.3 | -0.5 | 48.7* | 28.4 | -2.8
O=C(O)c1ccc(N=Nc2c(O)[nH]c3cc(Cl)ccc23)cc1 | -35.6 | 96.8* | 94.6* | -10.1 | 37.1 | 97.4*
COCCNC(=O)c1cc(S(=O)(=O)N(C)C2CCCCC2)ccc1Cl | 0.9 | . | . | . | 14.5 | .
CCC1=NNc2cccc3c(OC)ccc1c23 | . | 7.6 | 7.6 | 52.1* | . | 9.7
CC(C)Cn1[nH]c2c3c(ccc2c1=O)C(=O)c1ccccc1C3=O | 1.8 | 6.7 | 7.2 | 16.1 | 42.7* | 26.5
COc1ccc(Nc2ccccc2N)cc1 | 33.8* | -6.6 | -7.0 | 14.5 | -20.0 | 32.8
CC(=O)Nc1cccc(-c2ccnc3c2CC(C(=O)NCCc2ccccc2)O3)c1 (centres undefined) | 1.3 | . | . | . | -0.1 | .
O=C1/C(=C\c2ccc([N+](=O)[O-])cc2)CCc2ccccc21 | 2.2 | 86.9* | 90.8* | -3.9 | 33.0 | 82.4*
CC1=NN(c2ccccc2)C(=O)/C1=C/c1cc2cc(C)ccc2nc1N1CCCCC1 | . | 21.5 | -0.1 | 94.2* | . | 23.4
CC1=NN(c2ccccc2)C(=O)/C1=C\c1cc(C)n(C)c1C | 5.3 | -2.0 | 2.9 | 10.4 | 44.0* | 14.7
Cc1cc(C(=O)COC(=O)c2ccccc2Br)c(C)n1CC1CCCO1 (centres undefined) | 2.6 | 93.9* | 93.2* | 6.9 | 8.7 | 94.6*
Oc1ccc(N=Nc2cccc(Cl)c2)cc1C=Nc1ccc(N2CCOCC2)cc1 | 5.6 | . | . | . | 52.6* | .
C=C[C@]1(C)C=C2CCC3[C@](C)(CCC[C@@]3(C)C(=O)O)C2CC1 (some centres undefined) | 2.7 | 7.6 | 5.7 | 4.2 | 59.9* | 5.7
Cn1c(=O)c2sccc2n(Cc2ccccc2)c1=O | 2.2 | -9.3 | -1.0 | -7.0 | 13.0 | -44.2
CCN1/C(=C/c2ccc3cc(C)cc(C)c3[n+]2CC)Sc2cc(C)ccc21 | 73.9 | . | . | . | 22.8* | .
C[C@H](O)[C@@H]1C(=O)N2CCc3c([nH]c4ccccc34)[C@@H]2C[C@@H]1N(C)C(=O)c1ccco1 | -79.3 | . | . | . | -106.2 | .
CC1(c2ccc(Cl)cc2Cl)NC(=O)N(CC(=O)Nc2ccc3[nH]c(=O)[nH]c3c2)C1=O (centres undefined) | -1.3 | -0.5 | 15.3 | -16.1 | -4.0 | -11.7
CCc1ccc2[nH]c(O)c(N=Nc3nc(-c4ccccc4)cs3)c2c1 | 32.7* | 7.8 | -0.5 | 22.3 | 33.8 | -0.6
O=C(Nc1ccc2nc(-c3ccco3)c(-c3ccco3)nc2c1)N1CCCCCC1 | . | 0.8 | 3.2 | 57.3* | . | -9.1
COc1cccc(-c2cc(C(F)(F)F)c3c(N)c(C#N)sc3n2)c1 | . | 85.9* | -0.3 | -0.8 | . | 2.0
CC1=NN(c2ccccc2)C(=O)/C1=C\C=C1/N(C)c2ccccc2C1(C)C | 47.8* | 4.6 | -0.5 | 25.9 | 46.7* | 11.9
O=C1NC[C@H](CCCCN2C[C@H](Cc3ccccc3)N(Cc3ccccc3)C(=O)C2=O)N(CCC2CCCCC2)C1=O | 5.0 | . | . | . | 3.7 | .
CC(=O)Nc1cccc(NC(=O)c2oc3ccccc3c2C)c1 | . | 54.1* | 23.1 | 6.3 | . | 38.6
COCCNC(=O)c1ccc(N2CC3CC(C2)c2cccc(=O)n2C3)c(NC(=O)c2ccccc2Cl)c1 (centres undefined) | -1.7 | . | . | . | 0.4 | .
O=C(c1ccccc1)C1C(=O)c2ccccc2C1=O | 4.3 | 11.6 | 0.8 | -13.7 | 46.3* | 9.1

Source: PubChem BioAssay
